In brackets after ≈: the same amount, converted by molar mass. Activity calls are given as the source filed them. The calls are words filed in the database; no cut-off is given here.
What was measured:
Mycobacterium kansasii [1] = test: Antimycobacterial activity against Mycobacterium kansasii isolate 6509/96 after 21 days by micromethod; type: functional; conditions: isolate 6509/96, 504 h
Staphylococcus aureus [2] = test: Antibacterial activity against Staphylococcus aureus CCM 4516/08 incubated for 24 hrs under dark condition by microdilution broth assay; type: functional; conditions: CCM 4516/08, 24 h
In short: (§1)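 Broth microdilution per M07-A07, modified, in Mueller-Hinton broth adjusted to pH 7.4 (±0.2). Inoculum is prepared in sterile water to McFarland 0.5 (1.5 × 10⁸ CFU/mL). Plates are incubated in the dark at 35 °C in humid air. MIC is read after 24 and 48 h as at least 95% growth reduction versus control (IC₉₅).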

Mycobacterium kansasii [3] = test: Antimycobacterial activity against Mycobacterium kansasii isolate 6509/96 after 14 days by micromethod; type: functional; conditions: isolate 6509/96, 336 h
[4] = test system: Staphylococcus epidermidis; test: Antibacterial activity against Staphylococcus epidermidis H 6966/08 incubated for 48 hrs under dark condition by microdilution broth assay; type: functional; conditions: H 6966/08, 48 h; in short: as §1
Mycobacterium kansasii [5] = test: Antimycobacterial activity against Mycobacterium kansasii isolate 6509/96 after 7 days by micromethod; type: functional; conditions: isolate 6509/96, 168 h
Mycobacterium avium [6] = test: Antimycobacterial activity against Mycobacterium avium 330/88 measured after 21 days by micromethod; type: functional; conditions: 330/88, 504 h
[7] = test system: Mycobacterium tuberculosis; test: Antimycobacterial activity against Mycobacterium tuberculosis H37Rv 331/88 measured after 21 days by micromethod; type: functional; conditions: H37Rv 331/88, 504 h
Enterococcus [8] = test: Antibacterial activity against Enterococcus sp. J 14365/08 incubated for 24 hrs under dark condition by microdilution broth assay; conditions: J 14365/08, 24 h
Mycobacterium kansasii [9] = test: Antimycobacterial activity against Mycobacterium kansasii isolate 235/80 after 14 days by micromethod; type: functional; conditions: isolate 235/80, 336 h
Escherichia coli [10] = test: Antibacterial activity against Escherichia coli CCM 4517 incubated for 24 hrs under dark condition by microdilution broth assay; type: functional; conditions: CCM 4517, 24 h; in short: as §1
[11] = Solubility of the compound in Sula's semisynthetic medium up to 1 mM; type: physicochemical
Mycobacterium kansasii [12] = test: Antimycobacterial activity against Mycobacterium kansasii isolate 235/80 after 21 days by micromethod; type: functional; conditions: isolate 235/80, 504 h
Staphylococcus aureus [13] = test: Antibacterial activity against Staphylococcus aureus CCM 4516/08 incubated for 48 hrs under dark condition by microdilution broth assay; type: functional; conditions: CCM 4516/08, 48 h; in short: as §1
[14] = test system: Mycobacterium tuberculosis; test: Antimycobacterial activity against Mycobacterium tuberculosis H37Rv 331/88 measured after 14 days by micromethod; type: functional; conditions: H37Rv 331/88, 336 h
Staphylococcus aureus [15] = test: Antibacterial activity against methicillin-resistant Staphylococcus aureus H 5996/08 incubated for 48 hrs under dark condition by microdilution broth assay; type: functional; conditions: H 5996/08, 48 h
In short: (§2)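 Microdilution broth method modified per M07-A07, in Mueller-Hinton broth adjusted to pH 7.4 (±0.2). Inoculum made in sterile water to 0.5 McFarland (1.5 × 10⁸ CFU/mL). Plates incubated in the dark at 35 °C in a humid atmosphere, with reads at 24 and 48 h. MIC taken as at least 95% growth reduction (IC₉₅) versus control.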

Lichtheimia corymbifera = test: Antifungal activity against Absidia corymbifera 272 after 24 to 48 hrs hrs by microdilution broth assay; type: functional
In short: (§3)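 Broth microdilution per CLSI M27-A3 and M38-A2 in RPMI 1640 with glutamine, buffered to pH 7.0 with MOPS. Compounds are diluted in DMSO. Final inoculum is 5 × 10³ CFU/mL for yeasts and 0.5–5 × 10⁴ CFU/mL for moulds. Plates are incubated in the dark at 35 °C in humid air and read visually and/or at 540 nm after 24 and 48 h. MIC is ≥80% growth reduction (IC₈₀) for yeasts and ≥50% (IC₅₀) for filamentous fungi.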

Enterococcus [16] = test: Antibacterial activity against Enterococcus sp. J 14365/08 incubated for 48 hrs under dark condition by microdilution broth assay; conditions: J 14365/08, 48 h
Mycobacterium kansasii [17] = test: Antimycobacterial activity against Mycobacterium kansasii isolate 235/80 after 7 days by micromethod; type: functional; conditions: isolate 235/80, 168 h
Escherichia coli [18] = test: Antibacterial activity against Escherichia coli CCM 4517 incubated for 48 hrs under dark condition by microdilution broth assay; type: functional; conditions: CCM 4517, 48 h; in short: as §1
Pichia kudriavzevii = test: Antifungal activity against Candida krusei E28 after 24 to 48 hrs hrs by microdilution broth assay; type: functional; in short: as §3
Klebsiella pneumoniae [19] = test: Antibacterial activity against ESBL positive Klebsiella pneumoniae J 14368/08 up to 500 uM incubated for 24 to 48 hrs under dark condition by microdilution broth assay; type: functional; in short: as §1
Staphylococcus aureus [20] = test: Antibacterial activity against methicillin-resistant Staphylococcus aureus H 5996/08 incubated for 24 hrs under dark condition by microdilution broth assay; type: functional; conditions: H 5996/08, 24 h; in short: as §2
Pseudomonas aeruginosa = test: Antibacterial activity against Pseudomonas aeruginosa CCM 1961 up to 500 uM incubated for 24 to 48 hrs under dark condition by microdilution broth assay; type: functional; in short: as §1
Mycobacterium avium [21] = test: Antimycobacterial activity against Mycobacterium avium 330/88 measured after 14 days by micromethod; type: functional; conditions: 330/88, 336 h
[22] = test system: Staphylococcus epidermidis; test: Antibacterial activity against Staphylococcus epidermidis H 6966/08 incubated for 24 hrs under dark condition by microdilution broth assay; type: functional; conditions: H 6966/08, 24 h; in short: as §1
Klebsiella pneumoniae [23] = test: Antibacterial activity against Klebsiella pneumoniae D 11750/08 up to 500 uM incubated for 24 to 48 hrs under dark condition by microdilution broth assay; type: functional; in short: as §1

O=C(O)CN1C(=O)/C(=C/c2cccc(O)c2)SC1=S
MIC (Mycobacterium kansasii [1]): 1000 µM (≈ 295 µg/mL) | MIC95 (Staphylococcus aureus [2]): > 500 µM | MIC (Mycobacterium kansasii [3]): 1000 µM (≈ 295 µg/mL) | MIC95 [4]: > 500 µM | MIC (Mycobacterium kansasii [5]): 500 µM (≈ 148 µg/mL) | MIC (Mycobacterium avium [6]): > 1000 µM | MIC [7]: 1000 µM (≈ 295 µg/mL) | MIC95 (Enterococcus [8]): 500 µM (≈ 148 µg/mL) | MIC (Mycobacterium kansasii [9]): 1000 µM (≈ 295 µg/mL) | MIC95 (Escherichia coli [10]): > 500 µM | solubility [11]: Soluble | MIC (Mycobacterium kansasii [12]): 1000 µM (≈ 295 µg/mL) | MIC95 (Staphylococcus aureus [13]): > 500 µM | MIC [14]: 1000 µM (≈ 295 µg/mL) | MIC95 (Staphylococcus aureus [15]): > 500 µM | Activity (Lichtheimia corymbifera): inactive | MIC95 (Enterococcus [16]): > 500 µM | MIC (Mycobacterium kansasii [17]): 1000 µM (≈ 295 µg/mL) | MIC95 (Escherichia coli [18]): > 500 µM | Activity (Pichia kudriavzevii): inactive | Activity (Klebsiella pneumoniae [19]): inactive | MIC95 (Staphylococcus aureus [20]): 500 µM (≈ 148 µg/mL) | Activity (Pseudomonas aeruginosa): inactive | MIC (Mycobacterium avium [21]): > 1000 µM | MIC95 [22]: > 500 µM | Activity (Klebsiella pneumoniae [23]): inactive

O=C(CN1C(=O)CSC1=S)Oc1ccccc1
MIC (Mycobacterium kansasii [1]): 1000 µM (≈ 267 µg/mL) | MIC95 (Staphylococcus aureus [2]): > 125 µM | MIC (Mycobacterium kansasii [3]): 1000 µM (≈ 267 µg/mL) | MIC95 [4]: > 125 µM | MIC (Mycobacterium kansasii [5]): 500 µM (≈ 134 µg/mL) | MIC (Mycobacterium avium [6]): 1000 µM (≈ 267 µg/mL) | MIC [7]: 1000 µM (≈ 267 µg/mL) | MIC95 (Enterococcus [8]): 125 µM (≈ 33.4 µg/mL) | MIC (Mycobacterium kansasii [9]): 1000 µM (≈ 267 µg/mL) | MIC95 (Escherichia coli [10]): > 125 µM | solubility [11]: Soluble | MIC (Mycobacterium kansasii [12]): 1000 µM (≈ 267 µg/mL) | MIC95 (Staphylococcus aureus [13]): > 125 µM | MIC [14]: 1000 µM (≈ 267 µg/mL) | MIC95 (Staphylococcus aureus [15]): > 125 µM | Activity (Lichtheimia corymbifera): inactive | MIC95 (Enterococcus [16]): > 125 µM | MIC (Mycobacterium kansasii [17]): 500 µM (≈ 134 µg/mL) | MIC95 (Escherichia coli [18]): > 125 µM | Activity (Pichia kudriavzevii): inactive | Activity (Klebsiella pneumoniae [19]): inactive | MIC95 (Staphylococcus aureus [20]): > 125 µM | Activity (Pseudomonas aeruginosa): inactive | MIC (Mycobacterium avium [21]): 1000 µM (≈ 267 µg/mL) | MIC95 [22]: > 125 µM | Activity (Klebsiella pneumoniae [23]): inactive

COc1ccc(OC(=O)CN2C(=O)CSC2=S)cc1
MIC (Mycobacterium kansasii [1]): 1000 µM (≈ 297 µg/mL) | MIC95 (Staphylococcus aureus [2]): > 500 µM | MIC (Mycobacterium kansasii [3]): 1000 µM (≈ 297 µg/mL) | MIC95 [4]: > 500 µM | MIC (Mycobacterium kansasii [5]): 1000 µM (≈ 297 µg/mL) | MIC (Mycobacterium avium [6]): 1000 µM (≈ 297 µg/mL) | MIC [7]: 1000 µM (≈ 297 µg/mL) | MIC95 (Enterococcus [8]): 500 µM (≈ 149 µg/mL) | MIC (Mycobacterium kansasii [9]): 1000 µM (≈ 297 µg/mL) | MIC95 (Escherichia coli [10]): > 500 µM | solubility [11]: Soluble | MIC (Mycobacterium kansasii [12]): 1000 µM (≈ 297 µg/mL) | MIC95 (Staphylococcus aureus [13]): > 500 µM | MIC [14]: 1000 µM (≈ 297 µg/mL) | MIC95 (Staphylococcus aureus [15]): > 500 µM | Activity (Lichtheimia corymbifera): inactive | MIC95 (Enterococcus [16]): > 500 µM | MIC (Mycobacterium kansasii [17]): 1000 µM (≈ 297 µg/mL) | MIC95 (Escherichia coli [18]): > 500 µM | Activity (Pichia kudriavzevii): inactive | Activity (Klebsiella pneumoniae [19]): inactive | MIC95 (Staphylococcus aureus [20]): > 500 µM | Activity (Pseudomonas aeruginosa): inactive | MIC (Mycobacterium avium [21]): 1000 µM (≈ 297 µg/mL) | MIC95 [22]: 500 µM (≈ 149 µg/mL) | Activity (Klebsiella pneumoniae [23]): inactive
